ChEMBL document CHEMBL4152356, “Amphipathic sulfonamidobenzamides mimicking small antimicrobial marine natural products; investigation of antibacterial and anti-biofilm activity against antibiotic resistant clinical isolates” (Bioorg Med Chem, 2018)

Key:
[1] = system: Staphylococcus epidermidis; test: Antibacterial activity against methicillin resistant Staphylococcus epidermidis RP62A ATCC 35984/CCUG 31568 after 48 hrs by microdilution method; type: functional; details: RP62A ATCC 35984/CCUG 31568, 48 h
Outline: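 Broth microdilution (modified CLSI M07-A9) against the MRSE reference strain. Inoculum of about 2.5-3 × 10^4 cells/ml in Mueller-Hinton broth mixed 1:1 with serial compound dilutions; final DMSO ≤1%. Incubated 35 °C, 48 h.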

[2] = system: Bacillus subtilis; test: Antibacterial activity against Bacillus subtilis 168 ATCC 23857 after 48 hrs by microdilution method; type: functional; details: subsp. subtilis str. 168 ATCC 23857, 48 h
Outline: (§1)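 Broth microdilution (CLSI M07-A9, modified) in Mueller-Hinton broth; inoculum about 2.5-3 × 10^4 cells/ml mixed 1:1 with serial compound dilutions. Stock solutions in up to 100% DMSO, final DMSO ≤1%. Incubated 35 °C for 48 h.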

[3] = system: Corynebacterium glutamicum; test: Antibacterial activity against Corynebacterium glutamicum ATCC 13032 after 48 hrs by microdilution method; type: functional; details: ATCC 13032, 48 h; outline: as §1
[4] = system: Escherichia coli; test: Antibacterial activity against Escherichia coli ATCC 25922 after 48 hrs by microdilution method; type: functional; details: ATCC 25922, 48 h; outline: as §1
[5] = Selectivity index, ratio of EC50 for human RBC to MIC for methicillin resistant Staphylococcus epidermidis RP62A ATCC 35984/CCUG 31568; type: toxicity; details: human red blood cells (RBC), read-out: Selectivity Index
Outline: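 SI = hemolytic EC50 / MRSE MIC. Hemolysis: washed human RBCs (heparinized blood, healthy adult donor) at 10% in PBS pH 7.4, mixed 9:1 with serial compound dilutions, 37 °C for 1 h. 0.05% Triton X-100 set 100% lysis, 0.5% DMSO set baseline. MIC from MHB microdilution, 35 °C, […].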

[6] = system: Staphylococcus aureus; test: Antibacterial activity against Staphylococcus aureus clinical isolates after 24 hrs by microdilution method; type: functional
Outline: (§2)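 Clinical isolate screen by broth microdilution with about 1-1.2 × 10^6 cells/ml and 24 h incubation. MIC is the lowest concentration with no growth. For isolate collections, MIC90 is the MIC inhibiting ≥90% of isolates. Multidrug resistance was defined as resistance to at least […] antimicrobial class.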

[7] = system: Enterococcus sp.; test: Antibacterial activity against Enterococcus sp. clinical isolates after 24 hrs by microdilution method; type: functional; outline: as §2
[8] = system: Pseudomonas aeruginosa; test: Antibacterial activity against Pseudomonas aeruginosa clinical isolates after 24 hrs by microdilution method; type: functional; outline: as §2
[9] = system: Staphylococcus aureus; test: Antibacterial activity against methicillin resistant Staphylococcus aureus N315 clinical isolate after 24 hrs by microdilution method; type: functional; details: N315, 24 h
Outline: (§3)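 Broth microdilution in Mueller-Hinton broth (modified CLSI M07-A9), clinical isolates at about 1-1.2 × 10^6 cells/ml. Inoculum mixed 1:1 with serial compound dilutions; stocks made in up to 100% DMSO, final DMSO ≤1%. Incubated 24 h.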

[10] = system: Staphylococcus aureus; test: Antibacterial activity against methicillin resistant Staphylococcus aureus NCTC 10442 clinical isolate after 24 hrs by microdilution method; type: functional; details: NCTC 10442, 24 h; outline: as §3
[11] = system: Staphylococcus aureus; test: Antibacterial activity against methicillin resistant Staphylococcus aureus 85/2082 clinical isolate after 24 hrs by microdilution method; type: functional; details: 85/2082, 24 h; outline: as §3
[12] = system: Enterococcus faecium; test: Antibacterial activity against vancomycin resistant Enterococcus faecium 50,901,530 clinical isolate after 24 hrs by microdilution method; type: functional; details: Enterococcus faecium, 50,901,530, 24 h; outline: as §3
[13] = system: Enterococcus faecium; test: Antibacterial activity against vancomycin resistant Enterococcus faecium K36-18 clinical isolate after 24 hrs by microdilution method; type: functional; details: K36-18, 24 h; outline: as §3
[14] = system: Enterococcus faecium; test: Antibacterial activity against vancomycin resistant Enterococcus faecium 50,758,899 clinical isolate after 24 hrs by microdilution method; type: functional; details: Enterococcus faecium, 50,758,899, 24 h; outline: as §3
[15] = system: Escherichia coli; test: Antibacterial activity against oxacillinase 48-producing Escherichia coli 50,579,417 clinical isolate after 24 hrs by microdilution method; type: functional; details: Escherichia coli, 50,579,417, 24 h; outline: as §2
[16] = system: Escherichia coli; test: Antibacterial activity against New Delhi metallo-beta-lactamase 1-producing Escherichia coli 50,676,002 clinical isolate after 24 hrs by microdilution method; type: functional; details: Escherichia coli, 50,676,002, 24 h; outline: as §2
[17] = system: Escherichia coli; test: Antibacterial activity against New Delhi metallo-beta-lactamase 1-producing Escherichia coli 50,739,822 clinical isolate after 24 hrs by microdilution method; type: functional; details: Escherichia coli, 50,739,822, 24 h; outline: as §2
[18] = system: Escherichia coli; test: Antibacterial activity against imipenem 26-type carbapenemase-producing Escherichia coli 50,857,972 clinical isolate after 24 hrs by microdilution method; type: functional; details: Escherichia coli, 50,857,972, 24 h; outline: as §2
[19] = system: Pseudomonas aeruginosa; test: Antibacterial activity against Verona integron-encoded metallo-beta-lactamase 4-producing Pseudomonas aeruginosa K3473 clinical isolate after 24 hrs by microdilution method; type: functional; details: K3473, 24 h; outline: as §2
[20] = system: Pseudomonas aeruginosa; test: Antibacterial activity against imipenem 14-type carbapenemase-producing Pseudomonas aeruginosa K4424 clinical isolate after 24 hrs by microdilution method; type: functional; details: K4424, 24 h; outline: as §2
[21] = system: Pseudomonas aeruginosa; test: Antibacterial activity against New Delhi metallo-beta-lactamase 1-producing Pseudomonas aeruginosa 50,692,172 clinical isolate after 24 hrs by microdilution method; type: functional; details: Pseudomonas aeruginosa, 50,692,172, 24 h; outline: as §2
[22] = system: Klebsiella pneumoniae; test: Antibacterial activity against New Delhi metallo-beta-lactamase 1-producing Klebsiella pneumoniae K6645 clinical isolate after 24 hrs by microdilution method; type: functional; details: K6645, 24 h; outline: as §2
[23] = system: Klebsiella pneumoniae; test: Antibacterial activity against New Delhi metallo-beta-lactamase 1/oxacillinase 181-producing Klebsiella pneumoniae 50531633 clinical isolate after 24 hrs by microdilution method; type: functional; details: Klebsiella pneumoniae, 50531633, 24 h; outline: as §2
[24] = system: Klebsiella pneumoniae; test: Antibacterial activity against oxacillinase 245-producing Klebsiella pneumoniae 50,625,602 clinical isolate after 24 hrs by microdilution method; type: functional; details: Klebsiella pneumoniae, 50,625,602, 24 h; outline: as §2
[25] = system: Acinetobacter baumannii; test: Antibacterial activity against oxacillinase 58-producing Acinetobacter baumannii K12-21 clinical isolate after 24 hrs by microdilution method; type: functional; details: K12-21, 24 h; outline: as §3
[26] = system: Acinetobacter baumannii; test: Antibacterial activity against oxacillinase 23-producing Acinetobacter baumannii K47-42 clinical isolate after 24 hrs by microdilution method; type: functional; details: K47-42, 24 h; outline: as §3
[27] = system: Acinetobacter baumannii; test: Antibacterial activity against oxacillinase 24-producing Acinetobacter baumannii K55-13 clinical isolate after 24 hrs by microdilution method; type: functional; details: K55-13, 24 h; outline: as §3
[28] = system: Acinetobacter baumannii; test: Antibacterial activity against colistin-resistant oxacillinase 23-producing Acinetobacter baumannii K63-58 clinical isolate after 24 hrs by microdilution method; type: functional; details: K63-58, 24 h; outline: as §3
[29] = system: Staphylococcus epidermidis; test: Antibiofilm activity against Staphylococcus epidermidis RP62A ATCC 35984/CCUG 31568 incubated for 24 +/- 2 hrs by crystal violet staining based assay; type: functional
Outline: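 Mature S. epidermidis RP62A biofilms: filtered overnight TSB culture adjusted to 2 McFarland, diluted in TSB with 1% glucose to about 6 × 10^6 CFU/ml, grown 24 ± 2 h at 37 °C static, then PBS-washed. Compounds in 50% TSBglu added for 24 ± 2 h at 37 °C. Biomass given as % of untreated control; ≥90% eradication threshold. Compounds tested at 2x, 5x and 10x MIC, 4-8 parallels on 2-3 plates, highest and lowest values excluded.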

Structure (SMILES) | MIC [1] [µg/mL] | MIC [2] [µg/mL] | MIC [3] [µg/mL] | MIC [4] [µg/mL] | selectivity ratio [5] | MIC [6] [µg/mL] | MIC [7] [µg/mL] | MIC [8] [µg/mL] | MIC [9] [µg/mL] | MIC [10] [µg/mL] | MIC [11] [µg/mL] | MIC [12] [µg/mL] | MIC [13] [µg/mL] | MIC [14] [µg/mL] | MIC [15] [µg/mL] | MIC [16] [µg/mL] | MIC [17] [µg/mL] | MIC [18] [µg/mL] | MIC [19] [µg/mL] | MIC [20] [µg/mL] | other results
CC(C)(C)c1cc(C(C)(C)C)cc(S(=O)(=O)Nc2cc3ccccc3cc2C(=O)NCCNC(=N)N)c1.Cl | 4 | 4 | 2 | 8 | 6 | 4 | 8 | 32 to 64 | 4 | 8 | 8 | 8 | 8 | 8 | ≥ 32 | > 32 | > 32 | > 32 | ≥ 32 | > 64 | MIC [21]: > 64 µg/mL; MIC [22]: 32 µg/mL; MIC [23]: > 32 µg/mL; MIC [24]: ≥ 32 µg/mL; MIC [25]: 32 µg/mL; MIC [26]: 32 µg/mL; MIC [27]: 32 µg/mL; MIC [28]: 32 µg/mL; MBIC=>90 [29]: 40 µg/mL
CN(c1ccc(C(=O)NCCCNC(=N)N)cc1)S(=O)(=O)c1cc(C(C)(C)C)cc(C(C)(C)C)c1.Cl | 4 | 4 | 2 | 16 | 14 | 4 | 8 to 16 | 8 to 16 | 8 | 8 | 8 | 16 | 16 | 8 | ≥ 32 | ≥ 32 | ≥ 32 | 32 | 32 | 32 | MIC [21]: 32 µg/mL; MIC [22]: 32 µg/mL; MIC [23]: ≥ 32 µg/mL; MIC [24]: ≥ 32 µg/mL; MIC [25]: ≥ 32 µg/mL; MIC [26]: 32 µg/mL; MIC [27]: ≥ 32 µg/mL; MIC [28]: ≥ 32 µg/mL; MBIC=>90 [29]: 40 µg/mL
